# According to ChEMBL document CHEMBL1123074, “Aromatase inhibitors. Synthesis and biological activity of androstenedione derivatives” (J Med Chem, 1985):
# What was measured:
# Aromatase [1] = molecular target: T1, Aromatase (Homo sapiens, UniProt P11511); experiment: Percent inhibition of human placental Cytochrome P450 19A1 at 1:1 inhibitor: androstenedione (0.7 uM) ratio
# T1 sequence (P11511 whole entry): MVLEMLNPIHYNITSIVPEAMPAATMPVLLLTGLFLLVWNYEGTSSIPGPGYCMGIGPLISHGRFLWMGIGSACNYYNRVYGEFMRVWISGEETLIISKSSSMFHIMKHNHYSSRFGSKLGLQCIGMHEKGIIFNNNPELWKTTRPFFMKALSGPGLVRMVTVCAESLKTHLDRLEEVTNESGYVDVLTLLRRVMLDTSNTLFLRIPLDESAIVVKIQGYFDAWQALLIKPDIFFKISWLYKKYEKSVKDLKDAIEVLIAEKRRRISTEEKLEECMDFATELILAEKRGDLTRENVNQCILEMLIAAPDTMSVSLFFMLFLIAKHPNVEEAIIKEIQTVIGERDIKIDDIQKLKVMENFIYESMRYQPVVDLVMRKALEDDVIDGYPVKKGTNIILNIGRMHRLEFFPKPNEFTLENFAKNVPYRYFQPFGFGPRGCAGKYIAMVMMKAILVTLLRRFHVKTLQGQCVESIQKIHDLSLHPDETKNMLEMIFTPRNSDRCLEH
# Method in brief: (§1)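 Human term placental microsomes (0.3-0.9 mg protein) incubated with test compound at stated inhibitor:substrate ratio, [4-14C]androstenedione, 0.7 μM androstenedione and NADPH-generating system (NADP, glucose 6-phosphate, glucose-6-phosphate dehydrogenase) in 0.1 M phosphate buffer pH 7.4, 30 min, 37 °C under oxygen. Stopped with [6,7-3H2]estradiol/estrone recovery markers and carriers; estrogens extracted, TLC-purified, quantified versus control.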
# Aromatase [2] = molecular target: T1, Aromatase; experiment: Percent inhibition of human placental Cytochrome P450 19A1 at 3:1 inhibitor: androstenedione (0.7 uM) ratio; method in brief: as §1
# Aromatase [3] = molecular target: T1, Aromatase; experiment: Percent inhibition of human placental Cytochrome P450 19A1 at 6:1 inhibitor: androstenedione (0.7 uM) ratio; method in brief: as §1
Structure (SMILES),Inhibition (Aromatase [1]),Inhibition (Aromatase [2]),Inhibition (Aromatase [3])
CC(=O)OC1=C2CCC3C4CCC(=O)C4(C)CCC3C2(C)CCC1=O (stereo unspecified),81%,90%,
COC1=C2CCC3C4CCC(=O)C4(C)CCC3C2(C)CCC1=O (stereo unspecified),,7%,28%
CC12CCC3C(CC(=O)C4=CC(=O)CCC43C)C1CCC2=O (stereo unspecified),,78%,
CC12CCC3C(CCC4=C(OC(=O)CCC(=O)O)C(=O)CCC43C)C1CCC2=O (stereo unspecified),,70%,
CC12CCC3C(CCC4=C(Cl)C(=O)CCC43C)C1CCC2=O (stereo unspecified),,9%,43%
C[C@]12C=CC(=O)C=C1C=C[C@@H]1[C@@H]2CC[C@]2(C)C(=O)CC[C@@H]12,69%,83%,
CC12CCC3C(C=CC4=C(O)C(=O)CCC43C)C1CCC2=O (stereo unspecified),8%,30%,
C[C@]12CCC(=O)C(O)=C1CC[C@@H]1[C@@H]2CC[C@]2(C)C(=O)CC[C@@H]12 [FORMESTANE],89%,91%,
CC12C=CC(=O)C(O)=C1CCC1C2CCC2(C)C(=O)CCC12 (stereo unspecified),66%,84%,
